This is a sample that favours compounds with a hit; in the whole collection about 4.5% have one here.
CHO parental Ca = signal in parental CHO cells, OX1R antagonist counter-screen. parental CHO-K1, ATP-induced calcium, Fluo-8 fluorescence. AID 463079. 0.63% of 330,000 active. inhibition, % at 5.6 µM;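 active = inhibition above that plate's mean sample inhibition plus 3 SD, cut at about 26% in these data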;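 also: 0% = ATP-challenged DMSO wells and 100% = DMSO wells without ATP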
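Test system: untransfected parental CHO cell line; also added: ATP stimulus; dosing: 5.6 µM, single dose; signal: calcium-sensitive Fluo-8 fluorescence; measure: percent inhibition of ATP-evoked calcium rise, normalized to controls; benchmarks: low control ATP plus DMSO, high control DMSO only; replication: one well per compound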
OX1R antag-1 = blocks the human orexin 1 receptor | O43613 | CHO/OX1R cells, Fluo-8 calcium fluorescence, orexin A | inhibition, % at 5 µM | 0.43% of 330,000 active | AID 434989;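 active = inhibition above its plate's threshold, mean inhibition of all tested compounds on the plate plus 3 SD, cut at about 37% in these data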;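 also: 0% = orexin A challenge wells and 100% = SB-334867-A antagonist wells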
TAAR1 agonist = agonists of human TAAR1; Q96RJ0; CHO RD-HGA16 TAAR1, Fluo-8 calcium fluorescence; vehicle wells 0%, saturating PEA agonist 100%; activation, % at 3 µM; 0.99% of 360,000 active;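 active = activation above the mean activation of all test compounds in the run plus 3 SD, cut at about 38% in these data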
Target sequence (Q96RJ0 whole entry, looked up): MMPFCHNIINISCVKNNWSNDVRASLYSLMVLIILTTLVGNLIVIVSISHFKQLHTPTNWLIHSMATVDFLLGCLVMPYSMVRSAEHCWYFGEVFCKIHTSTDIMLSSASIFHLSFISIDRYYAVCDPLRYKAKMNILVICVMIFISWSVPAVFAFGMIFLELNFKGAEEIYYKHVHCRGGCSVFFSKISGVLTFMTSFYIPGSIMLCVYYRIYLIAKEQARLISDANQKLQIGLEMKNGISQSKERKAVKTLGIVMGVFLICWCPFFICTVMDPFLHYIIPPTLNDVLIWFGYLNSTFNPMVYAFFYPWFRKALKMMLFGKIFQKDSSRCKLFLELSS
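Repeats: no replicates (n 1) | Material: CHO-derived RD-HGA16 cells with stable Gα16 and human TAAR1 | Technique: Kinetic Fluo-8 calcium fluorescence | Schedule: 17-24 h seeding, 75 min 37 °C dye, 30 min RT | Evaluation: % activation from peak over basal fluorescence ratio, DMSO-to-PEA scaled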
GPR7 antagonist = human neuropeptides B/W receptor 1 antagonism. GPR7-expressing cells, fluorescence antagonist assay. P48145. 1.1% of 290,000 active. inhibition, % at 4.4 µM; in the data active = inhibition above about 16%, passing the limit was not always enough;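 also: cells stimulated with the agonist NPW; 0% = agonist with vehicle and 100% = vehicle without agonist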
Target sequence (P48145 whole entry, looked up): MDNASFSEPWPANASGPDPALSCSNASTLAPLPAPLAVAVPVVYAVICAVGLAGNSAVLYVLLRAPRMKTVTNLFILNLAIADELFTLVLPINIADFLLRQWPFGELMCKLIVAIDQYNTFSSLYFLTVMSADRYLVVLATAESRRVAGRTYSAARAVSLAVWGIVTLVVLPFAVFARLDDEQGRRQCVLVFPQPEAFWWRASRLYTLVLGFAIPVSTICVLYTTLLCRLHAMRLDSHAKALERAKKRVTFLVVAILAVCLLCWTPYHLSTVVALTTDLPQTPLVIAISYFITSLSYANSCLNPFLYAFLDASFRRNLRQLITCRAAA
OX1R antag-2 = antagonists of human orexin 1 receptor (OX1R); O43613; OX1R-expressing cells, FRET antagonist read-out; inhibition, % at 6.6 µM; 1.8% of 330,000 active; AID 485270; in the data active = inhibition mostly above about 38%, no sharp cut-off; inactive = mostly below about 40%;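 also: 0% = agonist challenge alone and 100% = reference antagonist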
TAAR1 antag = antagonists of human TAAR1. Q96RJ0. CHO RD-HGA16 TAAR1, Fluo-8 calcium fluorescence, antagonist. inhibition, % at 3 µM. 1.5% of 360,000 active;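 active = inhibition above a per-plate cutoff, the mean inhibition of test compounds on that plate plus 3 SD, cut at about 49% in these data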;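 also: 0% = DMSO plus EC80 beta-PEA response and 100% = DMSO alone without agonist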
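Material: CHO RD-HGA16 cells bearing hTAAR1; compound dosing: one-point dosing, 3 µM nominal final; schedule: dye loading 75 min at 37 °C, then 30 min room temperature; measured by: calcium fluorescence with Fluo-8; control set: vehicle and agonist controls; replication: n of 1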
GPR7 antag cf = human GPR7 antagonism, confirmation assay; inhibition, % at 4.4 µM; 52% of 2,400 active; GPR7-expressing cells, calcium fluorescence antagonist mode; shares compounds with GPR7 antagonist; in the data active = inhibition above about 24%;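 also: stimulated with the GPR7 agonist NPW; 0% = agonist plus vehicle and 100% = vehicle alone without agonist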
MCHR1 antagonist = MCHR1 (human) antagonism in GPR7 counter-screen; shares compounds with GPR7 antagonist; MCHR1-expressing cells, fluorescence antagonist assay; inhibition, % at 4.4 µM; 62% of 2,400 active; AID 2148; in the data active = inhibition above about 22%;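 also: 0% = vehicle with agonist and 100% = vehicle without agonist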
* marks the source's active call; other numbers are inactive results; / = no result shown.

SMILES	CHO parental Ca	OX1R antag-1	TAAR1 agonist	GPR7 antagonist	OX1R antag-2	TAAR1 antag	GPR7 antag cf	MCHR1 antagonist
COC(=O)C1=C(C)NC2=C(C(=O)CCC2)C1c1ccsc1 (configuration not stated)	/	/	/	0	/	/	/	/
Cc1cccc(C)c1N1C(=O)CC(Sc2ccccc2N)C1=O (configuration not stated)	/	/	3	/	/	-28	/	/
Cc1cccc(N(CC(=O)NC2CCCCC2)C(=O)CCCC(=O)Nc2ccccn2)c1C	-15	-24	0	29*	2	0	21	12
CC(C)Oc1cccc(NC(=O)C2(C)CCN2C(=O)C(C)C)c1 (configuration not stated)	/	/	0	/	/	-4	/	/
C(=N/n1c2ccccc2c2ccccc21)/c1ccco1	-35	-19	17	26*	7	-5	-12	10
Cc1cc(Cl)ccc1NC(=O)CSc1nnc(Cc2cccs2)n1Cc1ccco1	-19	-11	2	23*	19	9	38*	34*
O=C(Nc1cc(S(=O)(=O)Nc2ccccc2Cl)ccc1O)c1cc2c(s1)CCCC2	-7	0	4	-14	51	-8	/	/
CCOc1ccc(-n2c(SCc3nc(-c4ccc(C)cc4)no3)nnc2-c2ccncc2)cc1	-24	-38	5	37*	15	9	29*	31*
COc1ccc(-c2cc(C(=O)N3CCCCCC3)c3ccccc3n2)cc1OC	/	/	10	/	/	24	/	/
COc1cccc(CC(=O)N2CCCC(CO)(Cc3ccc(F)cc3F)C2)c1 (configuration not stated)	-1	-35	2	26*	16	-12	-7	-9
COc1cccc(N2CCN(c3ccc([N+](=O)[O-])cn3)CC2)c1	-3	-1	9	41*	11	-2	40*	72*
C1=CCC(CN2CCN(C3CCCCCC3)CC2)CC1 (configuration not stated)	-7	14	2	30*	16	-17	23	38*
CCCCOc1ccc(C(=O)NC2CCCCN(C)C2=O)cc1 (configuration not stated)	/	/	1	/	/	2	/	/
Cc1cc(C)cc(NC(=O)C2C3C=CC4(O3)C2C(=O)N(CCCN2CCCC2)C4C(=O)NC2CCCC(C)C2C)c1 (configuration not stated)	-13	-29	0	27*	15	-12	-19	-11
COc1cccc(C(=O)COc2cccc(NC(=O)c3cccc([N+](=O)[O-])c3)c2)c1	13	26	17	29*	40	68*	29*	69*
CCOC(=O)N1CCN(c2nc3ccc(C)cc3n3cnnc23)CC1	/	/	6	3	/	-12	/	/
CC(NC(=S)NC1CCCCC1)c1ccc(C(C)(C)C)cc1 (configuration not stated)	21	19	16	25*	17	5	40*	61*
Cc1onc(-c2ccccc2)c1CNC(=O)Nc1ccc(C(F)(F)F)cc1	20	27	6	24*	49*	-25	28*	52*
O=[N+]([O-])c1ccc(C[n+]2cccc3ccccc32)cc1	1	5	7	-11	64	-21	/	/
CCc1ccc(S(=O)(=O)NCc2csc(-c3ccccc3)n2)s1	-14	-22	2	0	26	7	/	/
Cc1cc(S(=O)(=O)Nc2ncnc3sccc23)ccc1F	/	/	1	/	/	-39	/	/
COC(=O)C1CCCCN1C(=O)c1ccc2oc(C(C)C)nc2c1 (configuration not stated)	2	-46	-1	26*	24	2	6	3
Cc1nn(-c2ccccc2)c(C)c1NC(=O)COC(=O)CCOc1ccccc1	-7	-31	6	/	7	-8	/	/
Cc1c(Cc2c(Cl)cccc2Cl)c(=O)ccn1C(C)c1ccccc1 (configuration not stated)	/	/	24	35*	/	12	27*	25*
CC(C)Cc1cc(C(=O)Nc2cccnc2)no1	-4	-8	0	18	8	-25	/	/
SMILES	CHO parental Ca	OX1R antag-1	TAAR1 agonist	GPR7 antagonist	OX1R antag-2	TAAR1 antag	GPR7 antag cf	MCHR1 antagonist
Cc1ccc2c(c1)N(CC(=O)NCCCN1CC(C)CC(C)C1)C(=O)c1cccnc1O2 (configuration not stated)	-12	-34	0	4	15	-13	/	/
COc1ccc(OCC(O)Cn2c(=N)n(CCN3CCCCC3)c3ccccc32)cc1 (configuration not stated)	-12	-45	6	29*	14	-13	14	23*
O=C(Nc1ccc([N+](=O)[O-])cc1)Nc1ccc(OC(F)F)c(Cl)c1	100*	84*	8	23*	76*	60*	72*	75*
CCCCCCCC1CC(CSc2ncn[nH]2)OC1=O (configuration not stated)	-7	-11	19	21*	7	-7	38*	38*
N=C(N)SCc1cn(-c2ccccc2)nc1-c1ccc(Br)cc1	/	/	79*	26*	/	47	63*	89*
CC(C)(C)c1ccc(-c2nc(NCc3cccnc3)c3ccccc3n2)cc1	-20	-60	3	23*	5	-16	41*	30*
CCC(O)c1cnc(OCc2ccccc2)nc1OCc1ccccc1 (configuration not stated)	/	/	-1	/	/	11	/	/
CC1(C(=O)NCc2cccs2)Cc2c(-c3ccc4c(c3)OCO4)ccnc2O1 (configuration not stated)	/	/	1	/	/	-2	/	/
COCc1cc(C)nc(SCc2ccc([N+](=O)[O-])cc2)c1C#N	-9	-17	4	29*	23	0	9	13
COc1cc(/C=N/NC(=O)c2ccc3nc[nH]c3c2)cc(OC)c1OC	-13	-5	/	-3	12	/	/	/
Cc1cc(Br)c2nc(-c3ccc(Cl)cc3)c(Cc3cccc(Cl)c3)n2c1	/	/	1	/	/	-7	/	/
CCOc1cc(CNCCO)cc(Br)c1OCc1ccc(Cl)cc1Cl	19	41*	11	42*	-7	-4	68*	77*
CC(NC(=O)Nc1ccc2c(c1)OCO2)C1CCCO1 (configuration not stated)	0	1	5	99*	11	4	-5	18
O=C1[C@@H]2[C@H](C(=O)N1C[C@@H](COCc1ccccc1)Oc1cccc3c1S(=O)(=O)N(CCc1ccc(F)cc1)C[C@H](COCc1ccccc1)O3)[C@@H]1C=C[C@H]2C1	/	/	3	/	/	-7	/	/

Source: PubChem (The Scripps Research Institute Molecular Screening Center)
